Assay results reported in ChEMBL document CHEMBL1129787, “Synthesis of potent cyclic hexapeptide NK-1 antagonists. Use of a minilibrary in transforming a peptidal somatostatin receptor ligand into an NK-1 receptor ligand via a polyvalent peptidomimetic” (J Med Chem, 1996).
Non-standard residues stand in square brackets, D forms with d. Residues, ends and D or L forms follow the SMILES beside them. Phe(4-F) = N[C@@H](Cc1ccc(F)cc1)C(=O)O; 1Nal = N[C@@H](Cc1cccc2ccccc12)C(=O)O

What was measured:
[1] = target: T1, Substance-P receptor (Homo sapiens, UniProt P25103); test: Inhibition of Tachykinin receptor 1
Summary of the method: (§1)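 NK-1 receptor inhibition assay. IC50 is reported in nM as the mean ± SD.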

[2] = target: T1, Substance-P receptor; test: Binding affinity towards Tachykinin receptor 1; summary of the method: as §1
[3] = target: Beta-2 adrenergic receptor (Homo sapiens, UniProt P07550); test: Binding affinity towards cloned human Beta-2 adrenergic receptor
[4] = target: Somatostatin receptor; test: Ability to inhibit binding of […]-CGP 23996 to somatostatin receptor on membranes from cerebral cortex; assay type: tissue-based
[5] = target: Somatostatin receptor; test: Ability to inhibit binding of […]-CGP 23996 to somatostatin receptor on membranes from pituitary
[6] = target: T1, Substance-P receptor; test: Percent Inhibition against Tachykinin receptor 1 at 2 uM

T1 sequence (P25103 whole entry): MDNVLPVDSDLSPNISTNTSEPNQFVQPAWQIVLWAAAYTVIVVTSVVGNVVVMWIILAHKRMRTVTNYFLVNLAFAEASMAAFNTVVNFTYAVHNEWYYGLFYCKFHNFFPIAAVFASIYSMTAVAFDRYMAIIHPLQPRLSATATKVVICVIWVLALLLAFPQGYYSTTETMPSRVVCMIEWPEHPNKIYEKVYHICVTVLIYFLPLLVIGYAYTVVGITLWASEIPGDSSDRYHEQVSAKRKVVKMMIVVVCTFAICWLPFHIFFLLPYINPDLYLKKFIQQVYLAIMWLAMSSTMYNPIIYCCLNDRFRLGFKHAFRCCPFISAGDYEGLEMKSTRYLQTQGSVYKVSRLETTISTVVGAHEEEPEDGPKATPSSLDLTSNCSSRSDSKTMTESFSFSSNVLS
Beta-2 adrenergic receptor, sequence (P07550 whole entry): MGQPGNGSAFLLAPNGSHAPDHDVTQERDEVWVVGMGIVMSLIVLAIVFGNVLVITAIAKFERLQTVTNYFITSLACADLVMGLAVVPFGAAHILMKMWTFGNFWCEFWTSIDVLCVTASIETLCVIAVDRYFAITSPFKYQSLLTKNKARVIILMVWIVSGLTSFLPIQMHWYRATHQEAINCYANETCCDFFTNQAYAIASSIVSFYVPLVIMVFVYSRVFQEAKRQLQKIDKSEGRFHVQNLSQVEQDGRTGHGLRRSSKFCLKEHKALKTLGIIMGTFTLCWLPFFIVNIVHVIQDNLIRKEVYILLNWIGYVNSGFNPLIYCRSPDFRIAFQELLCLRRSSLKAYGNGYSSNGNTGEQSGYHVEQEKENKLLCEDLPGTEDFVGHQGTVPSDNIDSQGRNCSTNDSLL

Row | SMILES | IC50 [1] | further results
1 | C[C@@H](O)[C@@H]1NC(=O)[C@H](Cc2ccc(O)cc2)NC(=O)[C@@H](Cc2c[nH]c3ccccc23)NC(=O)[C@H](Cc2ccccc2)NC(=O)[C@@H]2CCCN2C(=O)[C@H](Cc2ccccc2)NC1=O (cyclo(FPF[dW]YT)) | 1050 nM | –
2 | COc1ccc(C[C@@H]2NC(=O)[C@@H](Cc3c[nH]c4ccccc34)NC(=O)[C@H](Cc3ccccc3)NC(=O)[C@@H]3CCCN3C(=O)[C@H](Cc3ccccc3)NC(=O)[C@H]([C@@H](C)O)NC2=O)cc1 (cyclo(FPF[dW]Y(Me)T)) | 59 nM | –
3 | C[C@@H](O)[C@@H]1NC(=O)[C@H](Cc2ccccc2)NC(=O)[C@@H](Cc2c[nH]c3ccccc23)NC(=O)[C@H](Cc2cccc3ccccc23)NC(=O)[C@@H]2CCCN2C(=O)[C@H](Cc2ccccc2)NC1=O (cyclo([1Nal][dW]FTFP)) | 15 nM | –
4 | C[C@@H](O)[C@@H]1NC(=O)[C@H](Cc2ccccc2)NC(=O)[C@@H](Cc2c[nH]c3ccccc23)NC(=O)[C@H](CC2CCCCC2)NC(=O)[C@@H]2CCCN2C(=O)[C@H](Cc2ccccc2)NC1=O | 198 nM | –
5 | C[C@H](O)[C@@H]1NC(=O)[C@H](Cc2ccccc2)NC(=O)[C@@H](Cc2c[nH]c3ccccc23)NC(=O)[C@H](Cc2ccccc2)NC(=O)[C@@H]2CCCN2C(=O)[C@H](Cc2ccccc2)NC1=O | 95 nM | –
6 | C[C@@H]1NC(=O)[C@@H]2CCCN2C(=O)[C@H](Cc2ccccc2)NC(=O)[C@H]([C@@H](C)O)NC(=O)[C@H](Cc2ccccc2)NC(=O)[C@@H](Cc2c[nH]c3ccccc23)NC1=O | 549 nM | –
7 | C[C@@H](O)[C@@H]1NC(=O)[C@H](Cc2ccccc2)NC(=O)[C@@H](Cc2c[nH]c3ccccc23)NC(=O)[C@H](CC(=O)O)NC(=O)[C@@H]2CCCN2C(=O)[C@H](Cc2ccccc2)NC1=O (cyclo(D[dW]FTFP)) | 1390 nM | –
8 | C[C@@H](O)[C@@H]1NC(=O)[C@H](CCCCN)NC(=O)[C@@H](Cc2c[nH]c3ccccc23)NC(=O)[C@H](Cc2ccccc2)NC(=O)[C@@H]2CCCN2C(=O)[C@H](Cc2ccccc2)NC1=O (cyclo(PF[dW]KTF)) | > 1000 nM | –
9 | NCCCCCOC[C@H]1O[C@@H](OCCc2c[nH]c3ccccc23)[C@H](OCc2ccccc2)C[C@@H]1OCc1ccccc1 | – | IC50 [2]: 180 nM; IC50 [3]: 3000 nM
10 | CC(C)C[C@@H]1NC(=O)[C@@H](Cc2c[nH]c3ccccc23)NC(=O)[C@H](Cc2ccccc2)NC(=O)[C@@H]2CCCN2C(=O)[C@H](Cc2ccccc2)NC(=O)[C@H]([C@@H](C)O)NC1=O | 2730 nM | –
11 | C[C@@H](O)[C@@H]1NC(=O)[C@H](Cc2ccc(F)cc2)NC(=O)[C@@H](Cc2c[nH]c3ccccc23)NC(=O)[C@H](Cc2cccc3ccccc23)NC(=O)[C@@H]2CCCN2C(=O)[C@H](Cc2ccccc2)NC1=O (cyclo([1Nal][dW][Phe(4-F)]TFP)) | 2 nM | –
12 | CC(C)[C@@H]1NC(=O)[C@H](CCCCN)NC(=O)[C@@H](Cc2c[nH]c3ccccc23)NC(=O)[C@H](Cc2ccc(O)cc2)NC(=O)[C@H](C)N(C)C(=O)[C@H](Cc2ccccc2)NC1=O [SEGLITIDE] | > 1000 nM | –
13 | C[C@@H](O)[C@@H]1NC(=O)[C@H](Cc2ccccc2)NC(=O)[C@@H](Cc2c[nH]c3ccccc23)NC(=O)[C@H](CCc2ccccc2)NC(=O)[C@@H]2CCCN2C(=O)[C@H](Cc2ccccc2)NC1=O | 85 nM | –
14 | NCCCCCOC[C@H]1O[C@@H](OCCc2c[nH]c3ccccc23)[C@H](OCc2ccccc2)[C@@H](OCc2ccccc2)[C@@H]1OCc1ccccc1 | – | IC50 [4]: 5000 nM; IC50 [5]: 5000 nM; IC50 [3]: 3000 nM
15 | C[C@@H](O)[C@@H]1NC(=O)[C@H](Cc2ccccc2)NC(=O)[C@@H](Cc2c[nH]c3ccccc23)NC(=O)[C@@H]2CCCN2C(=O)[C@@H]2CCCN2C(=O)[C@H](Cc2ccccc2)NC1=O | – | inhibition [6]: 51%
16 | C[C@@H]1NC(=O)[C@@H](Cc2c[nH]c3ccccc23)NC(=O)[C@H](Cc2ccccc2)NC(=O)[C@@H]2CCCN2C(=O)[C@H](Cc2ccccc2)NC(=O)[C@H]([C@@H](C)O)NC1=O | 4090 nM | –
17 | C[C@@H](O)[C@@H]1NC(=O)[C@H](Cc2ccc(F)cc2)NC(=O)[C@@H](Cc2c[nH]c3ccccc23)NC(=O)[C@H](Cc2ccccc2)NC(=O)[C@@H]2CCCN2C(=O)[C@H](Cc2ccccc2)NC1=O (cyclo(FPF[dW][Phe(4-F)]T)) | 28 nM | –
18 | C[C@H](O)[C@@H]1NC(=O)[C@H](Cc2ccccc2)NC(=O)[C@@H](Cc2c[nH]c3ccccc23)NC(=O)[C@@H](Cc2ccccc2)NC(=O)[C@@H]2CCCN2C(=O)[C@H](Cc2ccccc2)NC1=O | 496 nM | –
19 | CC(=O)NCCCCCOC[C@H]1O[C@@H](OCCc2c[nH]c3ccccc23)[C@H](OCc2ccccc2)[C@@H](OCc2ccccc2)[C@@H]1OCc1ccccc1 | – | IC50 [2]: 60 nM
20 | C[C@@H](O)[C@@H]1NC(=O)[C@H](Cc2ccccc2)NC(=O)[C@@H](Cc2c[nH]c3ccccc23)NC(=O)[C@H](CO)NC(=O)[C@@H]2CCCN2C(=O)[C@H](Cc2ccccc2)NC1=O | 596 nM | –
